Results from article PMC3668520 (FEBS Open Bio, 2013).

Columns and labels:
FLAG-tagged human EBI2 = FLAG-tagged human EBI2 (Homo sapiens, UniProt P32249); assay: [35S]GTPγS binding to membranes from CHO cells stably expressing EBI2; format: biochemical
In short: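 Membranes from CHO Flp-In cells stably expressing M1-FLAG-EBI2 or pcDNA5 (10 μg) were incubated 30 min with ligands and 1 nM [35S]GTPγS. WGA SPA beads (2.8 mg/mL) were then added for 30 min, followed by centrifugation and scintillation counting. Nonspecific binding was defined with 40 μM unlabelled GTPγS. Inhibition was run at 1 nM 7α,25-OHC. Agonist curves were run at 0, 100 nM, 1 μM and 10 μM antagonist. Kd and slope come from Schild regression (x-intercept). Three independent experiments.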

[1] = test system: B cells isolated from wt and EBI2-overexpressing C57BL/6 mice; assay: Ex vivo B cell chemotaxis; format: cell-based, mouse
In short: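 B cells came from wt and EBI2-overexpressing C57BL/6 mice. 7α,25-OHC and/or test compound was placed in the lower chamber, and 200,000 cells went onto 5 μm-pore filters. After 5 h at 37 °C, migrated cells were quantified by CellTiterGlo luminescence. Agonist response is expressed as chemotactic index (four experiments). Inhibition was tested on EBI2-overexpressing cells with 0.1 nM 7α,25-OHC, relative to agonist alone (three experiments).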

[2] = test system: FLAG-tagged human EBI2 (ERK1/2 phosphorylation); assay: ERK1/2 phosphorylation in CHO cells stably expressing EBI2; format: cell-based; conditions: 10 min, read-out: EC50, ERK1/2 activation
[3] = test system: FLAG-tagged human EBI2 (p38 phosphorylation); assay: p38 phosphorylation in CHO cells stably expressing EBI2; format: cell-based; conditions: serum-starved CHO EBI2 cells; ptx-sensitive
EBI2 = conditions: at 5 μM; ref PubChem BioAssay ID: 651636; cited from earlier work

Chain of FLAG-tagged human EBI2 (P32249 whole entry): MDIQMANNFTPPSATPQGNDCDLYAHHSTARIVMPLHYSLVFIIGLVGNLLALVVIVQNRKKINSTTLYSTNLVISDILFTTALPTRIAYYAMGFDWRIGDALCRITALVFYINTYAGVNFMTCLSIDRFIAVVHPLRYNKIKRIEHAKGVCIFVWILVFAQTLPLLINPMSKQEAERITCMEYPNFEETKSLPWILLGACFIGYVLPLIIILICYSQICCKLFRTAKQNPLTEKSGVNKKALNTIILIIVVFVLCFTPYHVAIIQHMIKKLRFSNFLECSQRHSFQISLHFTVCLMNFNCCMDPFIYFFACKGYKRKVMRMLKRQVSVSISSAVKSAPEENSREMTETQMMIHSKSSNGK

Row | EC50 (FLAG-tagged human EBI2) [nM] | EC50 ([1]; Mus musculus, B-cell, read-out: EC50, chemotaxis) [nM] | EC50 [2] [nM] | Structure (SMILES) | Concentration at which chemotaxis peaked ([1]; both wt and EBI2-OE B cells) [nM] | p38 activation [3] | Suppression of 7α,25-OHC-induced β-arrestin recruitment (EBI2)
1 | 1 | 0.1 | 3 | C[C@H](CCCC(C)(C)O)[C@H]1CC[C@H]2[C@@H]3[C@H](O)C=C4C[C@@H](O)CC[C@]4(C)[C@H]3CC[C@]12C [7α,25-OHC, 7α,25-dihydroxycholesterol] | 1 | dose-dependently activated | 
2 |  |  |  | O=C(/C=C/c1ccc(Cl)cc1)N1CCN(c2c(Cl)cccc2[N+](=O)[O-])CC1 [CID: 5804570] |  |  | best compound
